Source: PubChem BioAssay
Compounds with a hit are over-represented: about 1% of the library has one in this group of screens.
Yeast tox: Inhibits yeast growth, turbidity readout | S. cerevisiae wild-type growth, A595 turbidity, 16 h | AID 685 | growth inhibition, % at 25 µM (by protocol) | 0.3% of 30,000 active;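 active means mutant and wild-type yeast strains alike exhibit over 30% growth inhibition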;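 further: 0% = untreated cell controls and 100% = YPD media blanks without cells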
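Test system: Wild-type and eIF2Bepsilon-R284H mutant S. cerevisiae, screened separately | Dosing: Single 25 µM compound dose in 0.2% DMSO | Schedule: 16 h compound exposure during growth at 30 °C | Detection: A595 turbidity | Evaluation: Growth inhibition (%) versus cell controls and blanks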
eIF2B yeast act: modulators of yeast eIF2B activity; S. cerevisiae eIF2B-epsilon R284H, GCN4-lacZ luminescence; inhibition, % at 25 µM (by protocol); 0.91% of 27,000 active; AID 688;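 active means mutant luminescence inhibited past about 50% while wild type luminescence and mutant growth stay under set limits, limit read from the data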
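Times: 16 h growth with compound at 30 °C, 90 min Beta-Glo step; Assay system: yeast eIF2B-epsilon R284H mutant carrying GCN4–beta-galactosidase fusion; Measure: % inhibition of reporter signal and growth versus controls; Dosing: one concentration, 25 µM, 0.25% DMSO; Buffer or medium: YPD yeast growth medium; Measured by: Beta-Glo luminescence plus absorbance at 595 nm.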
* hit, by the source's call.

Screening CCn1cc(Br)c(C(=O)N(C)Cc2ccccc2)n1 returned eIF2B yeast act -3.2.
For COCCCNC(=O)C1CCCN(S(=O)(=O)c2ccc(C)cc2)C1 (stereo not drawn) the results were Yeast tox 4.9 and eIF2B yeast act -5.7.
`CCOC(=O)C(C(=O)OCC)C(C(=O)OCC)N1CCOCC1` (stereo not drawn) gave Yeast tox 32.7* and eIF2B yeast act 5.3.
For Cc1ccccc1C(=O)Nc1ccc2c(c1)OCO2 the results were Yeast tox 1.7 and eIF2B yeast act 35.3.
Screening CCCCN1C(=O)CN(CCc2ccccc2)C(=O)C1c1ccc(OC)cc1 (stereo not drawn) returned Yeast tox 1.3 and eIF2B yeast act 58.0*.
Screening CCOC(=O)c1cc(NC(=O)N(CC)CC)c(C)nc1C returned Yeast tox 7.1 and eIF2B yeast act 15.2.
For CC(C)CCn1nnnc1C(C(C)C)N1CCC(C(N)=O)CC1 (stereo not drawn) the results were Yeast tox 10.0.
For CCCc1ccc(Oc2c(-c3ccc(O)c(C)c3O)n[nH]c2C)cc1 the results were Yeast tox 81.4* and eIF2B yeast act -31.7.
Screening O=C(c1ccc(Cl)cc1)N1CCN(c2ccc(F)cc2)CC1 returned Yeast tox 58.7* and eIF2B yeast act 41.9.
`CCCOC(=O)c1ccc(Oc2cn[nH]c2-c2ccc(OC)cc2O)cc1` gave Yeast tox 60.0* and eIF2B yeast act 29.0.
`Cn1cc(SCC(=O)Nc2nc3ccccc3s2)c2ccccc21` gave Yeast tox 0.0 and eIF2B yeast act -3.8.
Cc1cc(C)c(C)c(OCC(=O)N2CCCCCC2)c1 was read as Yeast tox -12.5.
CCc1nc2scc(-c3cccs3)c2c(=O)o1 was read as Yeast tox 2.7 and eIF2B yeast act -20.1.
For O=S(=O)(NCC1CCCO1)c1ccc(S(=O)(=O)N(Cc2ccccc2F)C2CCCCC2)cc1 (stereo not drawn) the results were Yeast tox -3.2 and eIF2B yeast act 21.9.
Screening Cc1ccc(N2C(=O)C3C4C=CC(C4)C3C2=O)cc1C (stereo not drawn) returned Yeast tox -6.4 and eIF2B yeast act 7.3.
`Cc1cc(C)c(NC(=O)CSc2nnc(Cc3cccn3C)n2-c2ccc(F)cc2)c(C)c1` gave Yeast tox 3.2 and eIF2B yeast act 59.6*.
COc1ccc(OCCOC(=O)c2ccc(-n3cnnn3)cc2)cc1 was read as Yeast tox 8.4 and eIF2B yeast act 10.4.
`Cn1c(=O)c2c(nc(Sc3n[nH]c(N)n3)n2Cc2ccccc2Cl)n(C)c1=O` gave Yeast tox 14.4 and eIF2B yeast act 21.2.
Screening Cc1ccccc1OCc1nnc(SCC(=O)Nc2ccc(N3CCOCC3)c(Cl)c2)n1C returned Yeast tox 11.5 and eIF2B yeast act 15.9.
COc1cccc(Oc2cn[nH]c2-c2ccc(OC)cc2O)c1 was read as Yeast tox -9.4 and eIF2B yeast act 65.9*.
Screening O=C(NCC1CCCO1)c1ccccc1 (stereo not drawn) returned Yeast tox 12.4 and eIF2B yeast act 4.6.
`O=C(Nc1cc(Cl)ccc1O)C1CCCO1` (stereo not drawn) gave eIF2B yeast act 16.7.
For CCCCNS(=O)(=O)c1cccc(S(=O)(=O)N2CCCC2)c1 the results were Yeast tox -9.2 and eIF2B yeast act 52.8*.
Screening COc1ccc(C(=O)Nc2nnc(-c3ccccc3)o2)cc1OC returned Yeast tox 13.8 and eIF2B yeast act 20.8.
Screening CCn1c(Sc2nc(C)nc3scc(-c4cccs4)c23)n[nH]c1=O returned Yeast tox 46.2* and eIF2B yeast act 40.8.
For O=C(NCCC1=CCCCC1)c1ccc2c(c1)N(Cc1ccccc1)C(=O)CS2 the results were Yeast tox 11.4 and eIF2B yeast act 14.8.
For CN1CCN(C(=O)CN(c2cccc(Cl)c2)S(=O)(=O)c2ccccc2)CC1 the results were Yeast tox -5.1 and eIF2B yeast act 7.9.
For COCCCNC(=O)CSC1=Nc2ccccc2C2=NC(CC(=O)NCc3ccccc3)C(=O)N12 (stereo not drawn) the results were Yeast tox 4.0 and eIF2B yeast act 38.0.
Cc1cc(C#N)c(C)n1-c1cc(S(=O)(=O)N2CCOCC2)ccc1N1CCCC1 was read as Yeast tox 2.3 and eIF2B yeast act 10.8.
Screening C=CCNS(=O)(=O)CC12CCC(CC1=O)C2(C)C (stereo not drawn) returned Yeast tox 5.5.
For Cn1c(O)c(C=Nc2ccc(Cc3ccncc3)cc2)c(=O)n(C)c1=O the results were Yeast tox 0.8 and eIF2B yeast act 15.4.
`O=C(Nc1ccccc1)C1CC=CCC1C(=O)OCC1CCCO1` (stereo not drawn) gave Yeast tox 33.3* and eIF2B yeast act 22.2.
Cc1ccc2c(CN3CCN(Cc4ccc5c(c4)OCO5)CC3)cc(=O)oc2c1C was read as Yeast tox 4.2 and eIF2B yeast act 14.9.
O=C(O)CCC(=O)N1CCN(c2cccc(Cl)c2)CC1 was read as Yeast tox -2.1 and eIF2B yeast act 34.7.
